Laboratory results as given in ChEMBL document CHEMBL1153742, “Cytotoxic constituents of the lichen Diploicia canescens” (J Nat Prod, 2009).

What was measured:
Format in all cases: functional, cell-based
[1] = system: B16; test: Cytotoxicity against mouse B16 cells after 72 hrs by MTT assay; conditions: B16, 72 h
How it was run: (§1)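 B16 melanoma cells were seeded at 15 000 cells/mL in RPMI 1640 with 5% FCS, and after 5 h the medium was switched to RPMI with 1% FCS. Serial dilutions from 0.25 to 100 µM were added on days 1, 2 and 3. Cells were incubated at 37 °C in 10% CO2 for 72 h, and viability was read by MTT on day 4. Each concentration ran in triplicate wells, and each experiment was repeated at least three times.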

[2] = system: HaCaT; test: Cytotoxicity against human HaCaT cells after 72 hrs by MTT assay
How it was run: as §1, with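 “HaCaT keratinocytes” for “B16 melanoma cells”, “25” for “15”, “DMEM” for “RPMI 1640”, “10%” for “5%”, “reduced-serum DMEM.” for “RPMI with 1% FCS.”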

[3] = system: B16; test: Cytotoxicity against mouse B16 cells after 48 hrs by MTT assay; conditions: B16, 48 h
How it was run: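 Mouse B16 melanoma cells were seeded at 30 000 cells/mL in RPMI 1640 with 10% FCS on day 0. Compound dilutions were added on day 1. Cells were incubated at 37 °C under 10% CO2, and growth and viability were read by MTT after 48 h. IC50 was derived from at least three independent experiments, with three wells per concentration.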

Compound	IC50 [1] [µM]	IC50 [2] [µM]	IC50 [3] [µM]
COC(=O)c1c(Oc2c(C)c(Cl)c(OC)c(Cl)c2O)cc(OC)c(Cl)c1C [BUELLIN]	0.25	> 10	–
COc1c(Cl)c(C)c2c(c1Cl)OC(=O)c1c(cc(O)c(Cl)c1C)O2 [DECHLORODEPLOICIN]	1.7	4.3	–
COc1c(Cl)c(C)c2c(c1Cl)OC(=O)c1c(C)c(Cl)c(O)c(Cl)c1O2 [DIPLOICIN]	4	> 10	–
COc1cc([C@@H]2c3cc4c(cc3[C@@H](O[C@@H]3O[C@@H]5CO[C@@H](C)O[C@H]5[C@H](O)[C@H]3O)[C@H]3COC(=O)[C@H]23)OCO4)cc(OC)c1O [ETOPOSIDE]	0.28	0.55	–
COc1cc2c(c(C)c1Cl)Oc1cc(OC)c(Cl)c(C)c1C(=O)O2 [SCENSIDIN]	0.4	6.1	–
COC(=O)[C@@]12Oc3ccc(-c4ccc5c(c4O)C(=O)C4=C(O)C[C@H](C)[C@H](O)[C@]4(C(=O)OC)O5)c(O)c3C(=O)C1=C(O)C[C@H](C)[C@@H]2O [SECALONIC ACID B]	–	> 10	2.8
COC(=O)[C@@]12Oc3ccc(-c4ccc5c(c4O)C(O)C4=C(O)C[C@H](C)[C@@H](O)[C@]4(C(=O)OC)O5)c(O)c3C(=O)C1=C(O)C[C@H](C)[C@H]2O (some centres undefined) [SECALONIC ACID D]	–	3.7	0.28
